Assay results reported in ChEMBL document CHEMBL1926594, “Molecular modeling studies, synthesis, configurational stability and biological activity of 8-chloro-2,3,5,6-tetrahydro-3,6-dimethyl-pyrrolo[1,2,3-de]-1,2,4-benzothiadiazine 1,1-dioxide” (Bioorg Med Chem, 2011).
Values belong to the molecule of their own block, whether it stands above or below them.

Key:
[1] = Chemical stability of compound assessed as compound hydrolysis at pH 2.2 at 37.5 degC after 90 mins; type: physicochemical; details: buffer, pH 2.2, 1.5 h
In short: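 (3*,6R) epimeric mixture held on reactor column in chloroacetate buffer (ionic strength 0.01, pH 2.20) at 37.5 °C for up to 90 min. Hydrolysis checked by the sf-BD-rHPLC method: Chiralcel OD-R separative column at 0 °C, water/acetonitrile 50:50 (v/v) eluent.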

[2] = Configurational stability of compound assessed as half life using IAM column by stopped flow bidimensional recycling HPLC; type: physicochemical; details: IAM column (stationary phase)
In short: (§1)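 sf-BD-rHPLC with an IAM-based reactor column. (3*,6R) epimers separated on Chiralcel OD-R at 0 °C using water/acetonitrile 50:50 (v/v). Trapped epimer interconverts at 37.5 °C in chloroacetate buffer pH 2.20 or phosphate buffer pH 7.00 (ionic strength 0.01), then is re-separated at 0 °C, n = 4. Forward, backward and equilibrium rate constants derived from peak areas.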

[3] = Configurational stability of compound in water-acetonitrile assessed as backward rate equilibrium epimerization at pH 2.2 using IAM column by stopped flow bidimensional recycling HPLC; type: physicochemical; details: artificial membrane; in short: as §1
[4] = Configurational stability of compound in water-acetonitrile assessed as forward rate epimerization at pH 7 using IAM column by stopped flow bidimensional recycling HPLC; type: physicochemical; details: artificial membrane; in short: as §1
[5] = Configurational stability of compound in water-acetonitrile assessed as forward rate equilibrium epimerization at pH 7 using IAM column by stopped flow bidimensional recycling HPLC; type: physicochemical; details: artificial membrane; in short: as §1
[6] = Configurational stability of compound in water-acetonitrile assessed as forward rate equilibrium epimerization at pH 7 using C-8 column by stopped flow bidimensional recycling HPLC; type: physicochemical; details: buffer
In short: (§2)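 Stopped-flow bidimensional recycling HPLC on the (3*,6R) epimeric mixture. Epimers separated on Chiralcel OD-R at 0 °C with water/acetonitrile 50:50 (v/v). One epimer is trapped on a Supelcosil LC-8 (C8) reactor column and epimerizes at 37.5 °C in chloroacetate buffer pH 2.20 or phosphate buffer pH 7.00 (ionic strength 0.01). Column recooled to 0 °C, epimers re-separated, n = 4. Rate constants from first-order reversible kinetics.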

[7] = Configurational stability of compound in water-acetonitrile assessed as forward rate epimerization at 25 degC by dynamic HPLC analysis; type: physicochemical; details: buffer
In short: (§3)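 Dynamic HPLC on the (3*,6R) epimeric mixture: isocratic Chiralcel OD-R column, water/acetonitrile 50:50 (v/v), run at temperatures of 5-37 °C. Sample at 100 μg/mL final, 20 μL injected, UV detection at 254 nm. Interconversion rate constants obtained from elution profiles by integration of the interconverting peak areas.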

[8] = Configurational stability of compound in water-acetonitrile assessed as forward rate epimerization at pH 7 using C-8 column by stopped flow bidimensional recycling HPLC; type: physicochemical; details: buffer; in short: as §2
[9] = Configurational stability of compound in water-acetonitrile assessed as backward rate epimerization at pH 2.2 using IAM column by stopped flow bidimensional recycling HPLC; type: physicochemical; details: artificial membrane; in short: as §1
[10] = Configurational stability of compound in water-acetonitrile assessed as forward rate epimerization at 37 degC by dynamic HPLC analysis; type: physicochemical; details: buffer; in short: as §3
[11] = Configurational stability of compound in water-acetonitrile assessed as forward rate epimerization at pH 2.2 using IAM column by stopped flow bidimensional recycling HPLC; type: physicochemical; details: artificial membrane; in short: as §1
[12] = Configurational stability of compound in water-acetonitrile assessed as backward rate equilibrium epimerization at pH 7 using IAM column by stopped flow bidimensional recycling HPLC; type: physicochemical; details: artificial membrane; in short: as §1
[13] = Configurational stability of compound assessed as half life using C-8 column by stopped flow bidimensional recycling HPLC; type: physicochemical; details: C-8 column (stationary phase); in short: as §2
[14] = Configurational stability of compound in water-acetonitrile assessed as backward rate epimerization at 25 degC by dynamic HPLC analysis; type: physicochemical; details: buffer; in short: as §3
[15] = Configurational stability of compound in water-acetonitrile assessed as backward rate equilibrium epimerization at pH 7 using C-8 column by stopped flow bidimensional recycling HPLC; type: physicochemical; details: buffer; in short: as §2
[16] = Configurational stability of compound in water-acetonitrile assessed as backward rate epimerization at pH 7 using C-8 column by stopped flow bidimensional recycling HPLC; type: physicochemical; details: buffer; in short: as §2
[17] = Configurational stability of compound in water-acetonitrile assessed as forward rate epimerization at 5 degC by dynamic HPLC analysis; type: physicochemical; details: buffer; in short: as §3
[18] = Configurational stability of compound in water-acetonitrile assessed as forward equilibrium rate epimerization at 5 degC by dynamic HPLC analysis; type: physicochemical; details: buffer; in short: as §3
[19] = Configurational stability of compound in water-acetonitrile assessed as forward rate equilibrium epimerization at pH 2.2 using C-8 column by stopped flow bidimensional recycling HPLC; type: physicochemical; details: buffer; in short: as §2
[20] = Configurational stability of compound in water-acetonitrile assessed as backward rate epimerization at pH 2.2 using C-8 column by stopped flow bidimensional recycling HPLC; type: physicochemical; details: buffer; in short: as §2
[21] = Configurational stability of compound in water-acetonitrile assessed as forward rate epimerization at pH 2.2 using C-8 column by stopped flow bidimensional recycling HPLC; type: physicochemical; details: buffer; in short: as §2
[22] = Configurational stability of compound in water-acetonitrile assessed as forward equilibrium rate epimerization at 37 degC by dynamic HPLC analysis; type: physicochemical; details: buffer; in short: as §3
[23] = Configurational stability of compound in water-acetonitrile assessed as forward rate equilibrium epimerization at pH 2.2 using IAM column by stopped flow bidimensional recycling HPLC; type: physicochemical; details: artificial membrane; in short: as §1
[24] = tested on: DIV7-10; assay: Positive allosteric modulation activity at AMPA receptor in Sprague-Dawley rat cortical neuronal DIV7-10 cells assessed as increase in kainate induced currents at 100 uM by patch clamp electrophysiological method; type: cell-based
In short: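 Cortical neurons from newborn Sprague–Dawley rats: trypsin-dispersed, plated on poly-L-lysine and switched to BME/Neurobasal with B27 after 24 h, with 1 µM Ara-C added at DIV5. Whole-cell voltage-clamp at room temperature on DIV7-10 cells. Kainate-evoked currents recorded with co-application of epimeric mixture at 100 µM. Potentiation given as mean ± SE, n = 4.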

[25] = Configurational stability of compound in water-acetonitrile assessed as backward rate epimerization at pH 7 using IAM column by stopped flow bidimensional recycling HPLC; type: physicochemical; details: artificial membrane; in short: as §1
[26] = Configurational stability of compound in water-acetonitrile assessed as backward rate epimerization at 5 degC by dynamic HPLC analysis; type: physicochemical; details: buffer; in short: as §3
[27] = Configurational stability of compound in water-acetonitrile assessed as forward equilibrium rate epimerization at 25 degC by dynamic HPLC analysis; type: physicochemical; details: buffer; in short: as §3
[28] = Configurational stability of compound in water-acetonitrile assessed as backward rate epimerization at 37 degC by dynamic HPLC analysis; type: physicochemical; details: buffer; in short: as §3
[29] = Configurational stability of compound in water-acetonitrile assessed as backward rate equilibrium epimerization at pH 2.2 using C-8 column by stopped flow bidimensional recycling HPLC; type: physicochemical; details: buffer; in short: as §2

Stability [1]: Stable
Compound: CC1CN2c3c1cc(Cl)cc3S(=O)(=O)NC2C (stereo not given)

half-life [2]: 10 min
K [3]: 9.63 ×10⁻⁴ /s
K [4]: 5.3 ×10⁻⁴ /s
K [5]: 7.2 ×10⁻⁴ /s
K [6]: 5.9 ×10⁻⁴ /s
K [7]: 1.11 ×10⁻⁴ /s
K [8]: 4.49 ×10⁻⁴ /s
K [9]: 3.48 ×10⁻⁴ /s
K [10]: 1.28 ×10⁻⁴ /s
K [11]: 6.68 ×10⁻⁴ /s
K [12]: 8.93 ×10⁻⁴ /s
half-life [13]: 10 min
K [14]: 0.76 ×10⁻⁴ /s
K [15]: 7.77 ×10⁻⁴ /s
K [16]: 2.34 ×10⁻⁴ /s
K [17]: 0.17 ×10⁻⁴ /s
K [18]: 0.23 ×10⁻⁴ /s
K [19]: 6.68 ×10⁻⁴ /s
K [20]: 2.26 ×10⁻⁴ /s
K [21]: 4.61 ×10⁻⁴ /s
K [22]: 1.99 ×10⁻⁴ /s
K [23]: 10.7 ×10⁻⁴ /s
K [25]: 2.75 ×10⁻⁴ /s
K [26]: 0.06 ×10⁻⁴ /s
K [27]: 1.87 ×10⁻⁴ /s
K [28]: 0.71 ×10⁻⁴ /s
K [29]: 6.52 ×10⁻⁴ /s
Compound: CC1NS(=O)(=O)c2cc(Cl)cc3c2N1C[C@@H]3C (mixture of isomers)
Activity [24]: 112%

Compound: CC1NS(=O)(=O)c2cc(Cl)cc3c2N1C[C@H]3C (mixture of isomers)
Activity [24]: 250%
